Measurements as given in article PMC6092622 (The EMBO Journal, 2018).
Read-outs that look alike come from different tables or passages of the source.

Assays:
[1] = target: mouse CB2 (Mus musculus, UniProt P47936); assay: cAMP assay in CHO cells stably expressing mouse CB2; type: cell-based; settings: in words
Procedure, shortened: (§1)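 cAMP assays were run in CHO cells stably expressing human CB2 or mouse CB2. Efficacy is expressed as % of the response to 1 μM CP55940.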

[2] = system: SOD1 (G93A) mice; assay: CB2 ligands given i.p. to SOD1; type: in vivo, mouse; settings: for %IBA1+ area (microglial expansion): P25 to P35, SOD1-veh 9.7 ± 0.4%; for fraction of LC3A bright MN: P25 to P35, vehicle 23.4 ± 7.7; for misfolded SOD1: high-burden MN fraction: P25 to P35, vehicle 25.4 ± 5.5%
Procedure, shortened: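 Male SOD1(G93A) mice got daily i.p. CB2 agonists (10 mg/kg) or inverse agonist (30 mg/kg) as a microsuspension in 1% Tween-80/0.9% NaCl with 0.2% parabens, or vehicle. Spinal cords were perfusion-fixed and cut into 40 μm free-floating sections. CD4 was stained after citrate-heat antigen retrieval. IBA1 was scored as the thresholded area fraction of ventral-horn ROIs. High-burden MN cutoff: 75th percentile of vehicle-treated SOD1. Used 8–10 sections/mouse, ≥4 mice/group.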

[3] = target: T1, human CB2 (Homo sapiens, UniProt P34972); assay: cAMP assay in CHO cells stably expressing human CB2; type: cell-based; settings: in words
Procedure, shortened: as §1

[4] = system: WT mice; assay: CB2 agonists given to WT mice, IBA1 immunostaining; type: in vivo, mouse; settings: IBA1 staining
[5] = target: T1, human CB2; type: binding; settings: CB2 versus CB1, as stated in text
Procedure, shortened: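 Competition binding used [3H]-CP55940 radioligand on membranes from cells expressing human CB2 or human CB1, so that selectivity could be compared. Each compound was tested at 10 concentrations in triplicate. Ki values were calculated from a single experiment.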

[6] = system: IKK and SOD1/IKK mice; type: in vivo, mouse
Procedure, shortened: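 Transgene expression was active in the sustained cohort (DOX withdrawn at P20–25). Mice of all four genotypes got a Porcupine inhibitor by daily oral gavage at 10 mg/kg for 12 days, from P25 (sacrificed at P38) or from P90 (to P102). It was suspended in PBS + 5% Tween-80 + 5% PEG-400; vehicle controls were included. Spinal cord sections were immunostained; Ki-67 and CD45 required citrate antigen retrieval. Cell densities are per area unit.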

[7] = 10 mg/kg once daily i.p., P25 to P35
[8] = 30 mg/kg once daily i.p., P25 to P35

T1 sequence (P34972 whole entry): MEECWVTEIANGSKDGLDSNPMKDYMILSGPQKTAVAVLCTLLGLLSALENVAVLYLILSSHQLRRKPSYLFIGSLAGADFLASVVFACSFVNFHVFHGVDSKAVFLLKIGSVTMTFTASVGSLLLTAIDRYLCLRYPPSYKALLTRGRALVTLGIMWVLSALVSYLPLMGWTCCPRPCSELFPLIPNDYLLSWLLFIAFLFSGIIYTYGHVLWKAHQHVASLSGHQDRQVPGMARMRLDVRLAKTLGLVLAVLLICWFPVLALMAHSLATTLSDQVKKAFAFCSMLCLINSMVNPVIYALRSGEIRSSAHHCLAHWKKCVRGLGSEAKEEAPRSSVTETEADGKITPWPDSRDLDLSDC
Sequence of mouse CB2 (P47936 whole entry): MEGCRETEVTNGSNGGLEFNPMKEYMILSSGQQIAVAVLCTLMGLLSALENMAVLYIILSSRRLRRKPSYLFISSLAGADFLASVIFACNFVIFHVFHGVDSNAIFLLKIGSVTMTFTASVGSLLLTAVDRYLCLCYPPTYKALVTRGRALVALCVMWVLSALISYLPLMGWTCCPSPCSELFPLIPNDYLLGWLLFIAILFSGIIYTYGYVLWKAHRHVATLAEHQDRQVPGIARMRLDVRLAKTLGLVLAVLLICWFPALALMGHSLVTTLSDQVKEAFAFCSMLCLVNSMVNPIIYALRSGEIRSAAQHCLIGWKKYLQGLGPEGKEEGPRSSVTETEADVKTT

Compound | functional activity in cAMP assay, mouse CB2 [1] | infiltration of CD4+ lymphocytes in spinal cord [2, 7] | %IBA1+ area (microglial expansion) ([2]; 10 mg/kg once daily i.p.) | fraction of LC3A bright MN ([2]; 10 mg/kg once daily i.p.) | misfolded SOD1: high-burden MN fraction ([2]; 10 mg/kg once daily i.p.) | functional activity in cAMP assay, human CB2 [3] | effect on microglial size in WT animals [4] | binding selectivity against CB1 [5] | further results
Cc1nonc1Cn1nnc2c(N3CC[C@H](O)C3)nc(C(C)(C)C)nc21 [RO6866945, (3S)-1-[5-tert-Butyl-3-[(4-methyl-1,2,5-oxadiazol-3-yl)methyl]triazolo[4,5-d]pyrimidin-7-yl]pyrrolidin-3-ol] | full agonists | did not affect lymphocyte infiltration | 4.9 ± 0.2% | 70.8 ± 11.2% | 42.3 ± 8.7% | full agonists | did not affect microglial size | 939 fold | –
Cc1nc([C@@](C)(CC2CC2)NC(=O)c2cc(OCC(F)(F)F)c(C3CC3)cn2)no1 [RO6871085, 5-Cyclopropyl-N-[(1R)-2-cyclopropyl-1-methyl-1-(5-methyl-1,2,4-oxadiazol-3-yl)ethyl]-4-(2,2,2-trifluoroethoxy)pyridine-2-carboxamide] | full agonists | increased the number of CD4^+ cells | 5.2 ± 0.3% | 45.4 ± 5.6% | 69.1 ± 9.5% | full agonists | – | 44 fold | –
NC(=O)[C@@H]1CC(F)(F)CN1C(=O)c1ccc(N2CC(F)(F)C2)c(OCC2CC2)n1 [RO6895896, (2S)-1-[6-(Cyclopropylmethoxy)-5-(3,3-difluoroazetidin-1-yl)pyridine-2-carbonyl]-4,4-difluoro-pyrrolidine-2-carboxamide] | full agonists | did not affect lymphocyte infiltration | 6.0 ± 0.2% | 73.4 ± 12.4% | 72.4 ± 11.3% | full agonists | did not affect microglial size | – | –
CNC(=O)[C@@H](NC(=O)c1cc(OCC2(C)COC2)c(C2CC2)cn1)C(C)(C)C [RO6851228, 5-Cyclopropyl-N-[(1S)-2,2-dimethyl-1-(methylcarbamoyl)propyl]-4-[(3-methyloxetan-3-yl)methoxy]pyridine-2-carboxamide] | – | – | – | – | – | inverse agonist activity | – | – | infiltration of CD4+ lymphocytes in spinal cord [2, 8]: did not affect lymphocyte infiltration; microglial morphology [2, 8]: expansion of the size and of the complexity of microglial processes; fraction of LC3A bright MN ([2]; 30 mg/kg once daily i.p.): 11.4 ± 13.9%; misfolded SOD1: high-burden MN fraction ([2]; 30 mg/kg once daily i.p.): 10.2 ± 5.1%
Cc1cc(-c2ccc(CC(=O)Nc3ccc(-c4cccnc4)cc3)cc2)ccn1 [Compound C59] | – | – | – | – | – | – | – | – | WNT5a immunoreactivity ([6]; 10 mg/kg daily oral gavage for 12 days from P25, sacrifice at P38): < 10 % of vehicle‐treated (Veh) SOD1/IKK; decrease in misfolded SOD1 and LC3A levels in SOD1/IKK versus SOD1 littermates ([6]; 10 mg/kg daily oral, P25-P38): completely reverted; number of CD45+ cells ([6]; IKK and SOD1/IKK mice, late phase P90 to P102): significantly decreased; number of CD11b+KI-67+ cells ([6]; IKK mice, 10 mg/kg daily oral, P25-P38, IKK-Veh 11.0 ± 3.0): 5.4 ± 0.2 cells per 10^4 μm^2; overall IBA1+ area ([6]; IKK mice, 10 mg/kg daily oral, P25-P38, IKK-Veh 52.1 ± 6.5): 30.5 ± 4.6%; microglial density (number of IBA1+ cells) ([6]; IKK mice, 10 mg/kg daily oral, P25-P38, vehicle 30.4 ± 1.8): 18.2 ± 1.7 cells/10^4 μm^2; number of IBA1+ cells at P102 ([6]; IKK mice, late phase P90 to P102, IKK-Veh 16.5 ± 0.7): 7.8 ± 0.3; number of CD11b+KI-67+ cells ([6]; SOD1/IKK mice, 10 mg/kg daily oral, P25-P38, SOD1/IKK-Veh 18.0 ± 2.0): 5.0 ± 1.3 cells per 10^4 μm^2; overall IBA1+ area ([6]; SOD1/IKK mice, 10 mg/kg daily oral, P25-P38, SOD1/IKK-Veh 53.6 ± 3.9): 39.2 ± 4.9%; microglial density (number of IBA1+ cells) ([6]; SOD1/IKK mice, 10 mg/kg daily oral, P25-P38, vehicle 36.2 ± 6.1): 20.2 ± 4.0 cells/10^4 μm^2; number of IBA1+ cells at P102 ([6]; SOD1/IKK mice, late phase P90 to P102, SOD1/IKK-Veh 15.8 ± 0.2): 9.41 ± 0.35; number of CD45+ cells ([6]; early administration, 10 mg/kg daily oral, P25-P38): strongly decreased
